This is a sample that favours compounds with a hit; in the whole collection about 2.7% have one here.
sdo1 growth – restores growth of sdo1-depleted yeast. S. cerevisiae sdo1-depleted JHY4D growth rescue, OD600 30 h; stronger effect = higher value; pdr5 snq2 efflux-pump mutant strain. z-score at 10 µM. actives 0.21% (n = 140,000);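 active = z-score above 3 at both the 24 hr and the 30 hr optical density reads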;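 note: z-score against mean and SD of all compound wells on the same plate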
RAM network inh – inhibitors of the yeast RAM network | S. cerevisiae dse1pr::URA3 reporter, 5-FOA growth OD615, 2 d; analog-sensitive cbk1-as2 kinase mutant strain | inhibition, % at 50 µM | AID 868 | actives 1.8% (n = 190,000);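 active = inhibition above a set limit, 3 SD over mean compound inhibition, cut at about 8.4% in these data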;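 note: 0% = DMSO-only wells with no growth and 100% = 10 µM 1-NA-PP1 full growth; inhibition rescues growth on 5-FOA so higher OD means more RAM inhibition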
BB579 growth dn – reduces growth of yeast BB579 in restrictive medium | S. cerevisiae BB579 growth, OD615, 48 h | inhibition, % at 10 µM | actives 0.51% (n = 140,000);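 active = inhibition above a set limit, 3 SD over the mean compound inhibition, cut at about 44% in these data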
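test system = yeast BB579 (DeaD) | buffer or medium = restrictive CSMM-D medium | doses = single compound dose of 10 µM, 0.25% DMSO final | times = 4 h preincubation and 48 h exposure at 30 °C | technique = culture absorbance at 615 nm | benchmarks = amphotericin B 10 µg/mL, positive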
Yeast life ext – yeast lifespan extension; inhibition of the nicotinamide effect, % at 10 µM; S. cerevisiae growth with nicotinamide, OD615; deaD strain in restrictive glucose medium; actives 0.68% (n = 130,000); AID 775;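 active = inhibition above a set limit, placed 3 SD over the median of all compounds, cut at about 26% in these data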;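 note: 0% = nicotinamide-treated wells and 100% = cells grown without nicotinamide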
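Test system: DeaD-strain S. cerevisiae / Buffer or medium: restrictive glucose medium / Also added: nicotinamide 1.5 mM / Doses: one concentration, 10 µM, DMSO 0.25% / Schedule: 48 h at 30 °C / Signal: OD615 measurement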
RAM efflux-def – RAM network inhibition, efflux-deficient strain; S. cerevisiae efflux-deficient reporter strain, 5-FOA growth OD615, 2 days; shares compounds with RAM network inh; AID 1305; max inhibition, %; 1,200 tested, under 10 active; call rule not given here;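 note: plate controls were vehicle for no effect and reference inhibitor for full effect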
* marks the source's active call; other numbers are inactive results; · = no result given; [ ] = remark or other dose.

SMILES | sdo1 growth | RAM network inh | BB579 growth dn | Yeast life ext | RAM efflux-def
O=C(N1CCN(c2ccccc2)CC1)C(F)(F)C(F)F | 0.12 | 0 | -50 | -8 | ·
CCc1ccccc1NS(=O)(=O)c1ccc2[nH]cc(C(=O)NCC3CCCO3)c(=O)c2c1 (stereo not given) | 1.4[7.8 µM] | 4 | -39 | -12 | ·
COc1ccc(OC)c(NC(=O)C(Sc2ccccc2)c2ccccc2)c1 (stereo not given) | -0.46 | 14* | -24 | -6 | 4
Cc1cccc2sc(NC(=O)c3cc(S(=O)(=O)N(C)C)ccc3N3CCCC3)nc12 | · | 2 | · | · | ·
CC(=O)N(C(C)=O)c1ncnc2c1c(-c1ccc(Cl)cc1)nn2C(C)(C)C | · | 4 | · | · | ·
CCC(C)COC(=O)C(C#N)c1nc2ccccc2nc1N1CCCCC1 (stereo not given) | -0.71 | 18* | -39 | 1 | 4
O=C(/C=C/c1ccccc1)n1cnnc1SC/C=C/c1ccccc1 | -0.29 | 12* | -32 | 16 | 8
CCNC(=S)N/N=C(\C)c1ccc(N2CCOCC2)cc1 | 1.8 | 1 | -10 | 1 | ·
CC(C)(C)OC(=O)NCCCCCNC(=O)c1[nH]cnc1C(=O)N[C@@H](Cc1ccccc1)C(=O)OCc1ccccc1 | · | 13* | · | · | 7
CCOC(=O)c1c(-c2cccs2)csc1NC(=O)COC(=O)c1c(C)noc1C | -0.24 | 12* | -37 | -8 | 2
CCOc1cc(/C=C/c2cc(C(=O)O)c3ccccc3n2)ccc1OC | 1.2 | 2 | -36 | -3 | ·
O=C(Nc1cccc(C(F)(F)F)c1)C1CCCCC1 | 0.48 | 22* | -37 | -10 | 0
Cn1c2c(c(O)c(-c3ccccc3)c1=O)C(=O)CC(C)(C)C2 | -0.12 | 2 | -37 | -1 | ·
CCn1c(COc2cccc(C)c2)nnc1SCC(=O)Nc1cccc(C(=O)OC)c1 | 0.12 | 5 | -33 | -11 | ·
COc1ccc(-c2csc(NCc3ccco3)n2)cc1C | 0 | 13* | -46 | -17 | 5
CC1CCN(c2nc(-c3ccccc3)cc(C(F)(F)F)n2)CC1 | -0.49 | 7 | -68 | -8 | ·
O=C(Nc1ccc(-c2nc3ccccc3s2)cc1)c1cc(-n2cnnc2)ccc1Cl | 0.19 | 16* | -24 | -5 | 5
CN(C)S(=O)(=O)N1CCC(c2ccc(F)cc2)C(COc2ccc3c(c2)OCO3)C1 (stereo not given) | -0.27 | 17* | -6 | 1 | 4
CCOC(=O)N1C=CC(C)=C[C@@H]2[C@@H](N3C(=O)c4ccccc4C3=O)C(=O)N21 | 1 | 0 | -12 | 7 | ·
Cc1c(C(=O)NCc2ccccn2)sc2nc(-c3ccc(F)cc3)cn12 | 0.29 | 6 | -30 | -7 | ·
O=[N+]([O-])c1ccccc1-c1ccc(/C=N/n2cnnc2)o1 | 0.66 | 0 | -15 | -6 | ·
COc1cccc(NC(=O)c2cc(CN3C(=O)c4ccccc4C3=O)ccc2OC)c1 | -0.52 | 4 | -12 | 1 | ·
Cc1ccccc1-c1nnc2c3ccccc3c(C)nn12 | -0.49 | 0 | -14 | · | ·
CCN(Cc1ccccc1)c1ccc(/C=N/NS(=O)(=O)c2cccc([N+](=O)[O-])c2)cc1 | -0.13 | 14* | -37 | 0 | 3
CC(=O)Nc1ccc(S(=O)(=O)Nc2nc3ccccc3nc2-n2ccc(=NC(=O)c3ccc(F)cc3)cc2)cc1 | · | 12* | · | · | 2
SMILES | sdo1 growth | RAM network inh | BB579 growth dn | Yeast life ext | RAM efflux-def
CSc1nnc2c3ccccc3c3ccccc3c2n1 | -0.89 | 13* | -59 | -8 | 3
Cc1cc(Br)ccc1SCC(=O)OCC(=O)NC1CCCC1 | · | 17* | · | · | 2
CCOC(=O)CCc1c(C)nc(SCCN2CCCC2)c(C#N)c1C | 0.47 | 0 | -28 | -7 | ·
CCOC(=O)C1=NN(c2ccccc2C)C2=NC(C)=C(C(=O)OC)C(c3cccc(OC)c3)N12 (stereo not given) | -0.86 | 23* | -27 | 9 | 3
COc1ccc(C2(c3ccc(O)cc3O)CC(c3ccccc3Cl)NC(=S)N2)cc1 (stereo not given) | · | 1 | · | · | ·
COc1cc(/C=C/c2cc(C(=O)O)c3ccccc3n2)cc(OC)c1O | · | 12* | · | · | 5
Cc1ccc(/C=C/C(=O)Nc2ccc(Oc3ccccc3)cc2)o1 | -0.95 | 13* | -22 | -1 | 4
CCOc1ccc(NC(=O)CNC(=O)c2ccc([N+](=O)[O-])cc2)cc1 | · | 0 | · | · | ·
COc1cccc(CNC(=O)CCC2CCCN(c3cc(C)nc(N)n3)C2)c1 (stereo not given) | · | 1 | · | · | ·
CCOc1ccc(S(=O)(=O)N(C)c2ccc(OCC(=O)NCc3cccnc3)cc2)cc1 | · | -1 | · | · | ·
CCCOc1ccc(/C=N/Nc2ccccc2[N+](=O)[O-])c(OCCC)c1 | 0.38 | 16* | -20 | 0 | 6
Cc1csc(SCC(=O)Nc2sccc2C(N)=O)n1 | · | 2 | · | · | ·
CCCC(CCC)=NNc1ccc(S(=O)(=O)Nc2ccccc2OC)cc1[N+](=O)[O-] | 0.21 | 16* | -49 | 14 | 2
CCc1cc2c(=O)n(Cc3ccco3)c(SCc3c(C)noc3C)nc2s1 | -1.8 | 13* | -49 | -3 | 7

Screens as filed in PubChem.
